# MT stabilize HCS – microtubule stabilizers in HeLa cells, primary screen, imaging, high-content imaging | HeLa tubulin immunostaining HCS, 24 h; share of cells brighter than vehicle mean+2SD | % tubulin-high responders, % at 10 µM | hit rate 0.83% among 200,000 | AID 2205, 2009;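 active = plate Z-score above 3 for both tubulin-high and condensed-nucleus cell shares, with cell loss under 80%, at 10 µM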;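 note: anti alpha tubulin signal scored within the nucleus-defined area of each cell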
# Ba/F3 V617F tox – reduced viability of JAK2V617F-dependent Ba/F3 cells, primary screen, JAK2V617F inhibitor project, cell-based, Ba/F3 EpoR-JAK2V617F, luminescence. ATP luminescence. inhibition, % at 5.6 µM. hit rate 1.1% among 220,000. AID 1446, 2008;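 active = inhibition above the campaign mean plus 3 SD over all tested compounds, cut at about 24% in these data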;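 note: cytokine-independent growth of Ba/F3 cells driven by EpoR plus mutant JAK2; 0% = DMSO-treated cells and 100% = JAK inhibitor I control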
# APP transl inh – inhibitors of APP translation via 5'UTR reporter, primary screen, APP 5'UTR luciferase, SH-SY5Y cells. SH-SY5Y APP 5'UTR-luciferase reporter, luminescence. inhibition, % at 2 µM. hit rate 0.82% among 190,000;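 active = inhibition above a set limit, derived from the sample mean plus 3 SD, cut at about 45% in these data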
# bCat nuc transl – modulators of beta-catenin nuclear translocation, primary screen, imaging, HeLa cells, immunofluorescence, high-content. nuclear translocation activity, % at 5 µM. hit rate 0.3% among 190,000;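 active = nuclear translocation activity above 50% at 5 µM, with a well cell count of 50 or more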;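 note: per-cell ratio of nuclear to cytoplasmic median beta-catenin stain intensity; plate controls were DMSO negative control for no effect and GSK-3 inhibitor IX positive control for full effect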
#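 System: Human HeLa cells, endogenous beta-catenin | Compound dosing: 5 µM primary, 0.02–20 µM confirmation | Timing: 24 h compound exposure at 37°C, 5% CO2 | Measured by: Fluorescence imaging of beta-catenin antibody stain plus DAPI | Read-out basis: % activation of per-cell nuclear versus cytoplasmic median beta-catenin signal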
# BaF3 parental – parental Ba/F3 cell viability inhibition, counter-screen for JAK2V617F inhibitor project, murine pro-B, CellTiter-Glo luminescence | AID 1486, 2009 | CellTiter-Glo ATP luminescence | hit rate 1.1% among 220,000 | inhibition, % at 5.6 µM;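 active = inhibition above a per-campaign cutoff, the mean inhibition of all tested compounds plus 3 SD, cut at about 27% in these data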;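 note: 0% = DMSO wells and 100% = JAK Inhibitor I control wells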
# IEC-6 cytotox – cytotoxicity in IEC-6 intestinal epithelial cells, primary screen, cytotoxicity control for KLF5 inhibitor project, cell-based, luminescence | hit rate 0.78% among 290,000 | IEC-6 cytotoxicity, luminescence viability | inhibition, % at 5 µM | AID 1825, 2009; in the data active = inhibition above about 22%;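 note: 0% = plate median of test compound wells and 100% = cytotoxic reference compound wells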
# An asterisk follows results filed as active; . = no result given. Compounds with a hit are over-represented: about 2.2% of the library has one in this group of screens.
SMILES,MT stabilize HCS,Ba/F3 V617F tox,APP transl inh,bCat nuc transl,BaF3 parental,IEC-6 cytotox
COc1cc(NC(=O)c2cc(S(=O)(=O)N3CCCCC3)c[nH]2)cc(OC)c1,.,.,.,.,.,-8.5
CC1=Nc2cc(C(=O)O)ccc2Sc2ccc(C)cc21,1.1,-0.8,-9.0,-0.1,1.9,-8.0
CC1(C)N=C(N)N=C(N)N1c1ccc(OCCCOc2ccccc2)c(Cl)c1,.,97.3*,.,-1.0,101.6*,81.8*
CCCCOc1ccc(C(O)C(CN2CCCCC2)c2ccccc2)cc1 (centres undefined),5.3,-1.8,3.7,-1.3,11.1,-5.1
O=C(c1ccc(Br)cc1)c1cc([N+](=O)[O-])ccc1N1CCOCC1,16.1*,80.5*,88.0*,6.7,83.0*,11.6
CC1(C)CC(=O)c2sc(NC(=O)C(C)(C)C)nc2C1,1.0,-3.7,-29.1,0.3,0.5,0.5
CN=c1scc(-c2ccccc2F)n1/N=C/c1ccc[nH]1,2.8,5.1,55.1*,-0.2,8.7,-4.9
O=C(Nc1cc(S(=O)(=O)N2CCCCC2)ccc1O)c1ccccc1NS(=O)(=O)c1ccc(F)cc1,4.4,-0.2,6.5,0.1,6.7,-8.8
Cc1cccc(CC(C)NC(=O)c2oc3c(F)cccc3c2C)n1 (centres undefined),.,.,.,.,.,8.9
Cc1cc(C(=O)COc2ccccc2C(N)=O)c(C)n1CC1CCCO1 (centres undefined),7.7,45.1*,-22.1,-2.2,62.1*,15.3
CCCS(=O)(=O)c1nc(S(=O)(=O)c2ccc(C)cc2)c(NCCCN2CCCC2=O)s1,.,.,.,.,.,-3.8
CC1CCCC(NC(=O)C2CCN(S(=O)(=O)c3cnc[nH]3)CC2)C1C (centres undefined),.,.,.,.,.,-12.3
COc1ccc(N/C=C/C(=O)c2sc(-c3ccccc3)nc2C)cc1,52.3*,-2.8,-3.5,.,3.4,3.0
COCCn1c(C)cc(C2=NNC(=Nc3ccccc3F)SC2)c1C,1.1,-3.4,52.4*,.,3.6,9.3
O=C(CCc1ccccc1)Nc1ncc2c(n1)CCCC2=O,4.0,6.0,10.5,-4.5,8.9,3.3
Cc1cc(-c2ccccc2)nc2[n+]1CCN2C,3.8,67.9*,-11.5,0.0,61.8*,-3.4
Cc1ccccc1N/C(=N/S(=O)(=O)c1cc(F)ccc1F)c1ccccc1,.,.,.,.,.,-2.5
CS(=O)(=O)N1CCC(C(=O)Nc2c(F)cccc2F)CC1,1.1,-0.2,-6.8,4.9,70.3*,-5.1
COc1ccccc1-c1nnc(NC(=O)c2ccc(S(=O)(=O)N(C)CC3CCCO3)cc2)o1 (centres undefined),.,.,.,.,.,12.1
O=C(O)c1ccccc1C(=O)Nc1ccc(Oc2cccc3ccccc23)cc1,5.0,8.0,58.7*,0.3,10.5,11.5
CC[N+]1=CN(c2ccccc2)C(C)=CC1(C)C,4.1,39.7*,4.8,.,52.2*,-2.5
COc1ccccc1CC(=O)NN1C(=O)c2ccccc2C1=O,4.4,5.2,-5.3,-0.1,35.0*,9.8
COc1ccc(OC)c(C2=Nn3c(nnc3-c3cc(OC)c(OC)c(OC)c3)SC2)c1,1.6,3.4,2.9,-2.1,7.9,1.1
COc1ccccc1NC(=O)c1ccc(-c2ccc(Br)cc2)o1,38.6*,-0.7,-19.4,2.3,3.6,1.2
CS(=O)(=O)N(CC(N)=O)c1cccc(Br)c1,4.6,0.7,4.3,-3.8,92.6*,-2.8
SMILES,MT stabilize HCS,Ba/F3 V617F tox,APP transl inh,bCat nuc transl,BaF3 parental,IEC-6 cytotox
Cn1c2ccccc2c2cc([N+](=O)[O-])ccc21,.,-4.7,.,-0.1,1.7,-0.8
COc1cc(/C=N/NC(=O)C(Cc2c[nH]c3ccccc23)NC(=O)OCC(C)C)cc([N+](=O)[O-])c1OCc1ccccc1 (centres undefined),2.7,95.0*,-23.7,0.5,100.1*,2.7
Clc1ccc(-c2c[n+]3c(n2-c2ccccc2)SCC3)cc1,5.5,66.8*,-17.6,-0.6,88.1*,4.6
Cc1ccc(N(C)S(=O)(=O)c2cc(-c3cnc(C4CC4)o3)ccc2C)cc1,.,.,.,.,.,3.4
CN1/C(=C\C(=O)COC(=O)Cn2nnc(-c3ccccc3)n2)C(C)(C)c2ccccc21,3.4,62.8*,14.6,3.5,63.0*,2.9
O=C(NCc1ccco1)c1sc(=S)n2c1[nH]c(=O)c1ccccc12,3.2,0.9,-17.9,0.2,90.5*,1.4
COC(OC)c1ccc(C#N)c(=O)[nH]1,9.1,6.9,46.5*,-4.4,7.6,2.7
CCOc1ccc(Nc2nc(Cc3nnc(SCC(=O)NCc4ccco4)n3CC)cs2)cc1,16.5,4.7,-13.3,148.0*,6.1,-7.4
Cc1ccccc1CC1CCN(CCCNC(=O)Nc2ccccc2)CC1,.,.,.,.,.,3.5
O=C(c1ccc2nc[nH]c2c1)N1CCc2ccccc2C1,3.0,-0.3,-5.8,-2.7,2.5,1.0
CCCCNC(=O)O[C@@H]1C[C@H]2CCC(=O)N3CC[C@@H](C1)[C@@H]23,.,.,.,.,.,0.7
COc1ccc(NC(=O)C2Cc3cccc(OC)c3O/C2=N\O)cc1 (centres undefined),.,.,.,.,.,3.7
O=S(=O)(c1cnc(Cl)c(Cl)c1)N1CCCc2ccccc21,4.4,3.6,-12.5,-1.8,2.9,6.3
Cc1ccc(NC(=O)C[n+]2cc(-c3ccccc3)n3c2CCC3)c(C)c1,.,-6.5,.,-0.3,-0.4,-7.5
Cc1cccc(N=Nc2ccc(O)c3ncccc23)c1,4.8,0.8,72.4*,2.4,0.7,3.2
CN(Cc1ccccc1C#N)S(=O)(=O)c1cccs1,.,.,.,.,.,3.5
CCn1ccc(=N)cc1,1.5,3.4,-16.4,-1.3,4.9,0.0
Nc1cccc2nc3ccccc3cc12,2.6,41.3*,.,.,29.0*,21.7
COn1c(C)c(C(C)=O)c2c3nonc3ccc21,6.8,1.8,-3.7,-1.8,96.4*,2.3
COc1cc(/C=C(\C#N)c2[nH]nc(N)c2C#N)cc(OC)c1O,3.0,-0.9,49.0*,.,5.8,2.6
Cc1cc(C)n2nc(CNS(=O)(=O)c3ccc(CC(C)C)cc3)nc2n1,.,.,.,.,.,-0.9
CCOc1ccc(NC(=O)c2c(NC(=O)CNCCN3CCOCC3)sc3c2CCC3)cc1,.,.,.,.,.,6.3
O=C(O)c1ccccc1N=Cc1c(O)n(-c2nccs2)c(=O)c2ccccc12,.,17.0,.,0.4,2.1,3.3

# Source: PubChem BioAssay (several laboratories)
